Source: ChEMBL document CHEMBL1156371, “New polyoxygenated briarane diterpenoids, briaexcavatolides O-R, from the gorgonian Briareum excavatum” (2001)
In brackets after ≈: the same amount, converted by molar mass. Activity calls are given as the source filed them. The calls are words filed in the database; no cut-off is given here.

Columns and labels:
Format in all cases: functional
[1] = system: P388; assay: Cytotoxicity against mouse P388 cells by MTT assay
Summary of the method: (§1)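 Colorimetric read-out using a modified MTT [3-(4,5-dimethylthiazol-2-yl)-2,5-diphenyltetrazolium bromide] method, following previously described procedures.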

[2] = system: HT-29; assay: Cytotoxicity against human HT-29 cells by MTT assay; summary of the method: as §1
[3] = system: A549; assay: Cytotoxicity against human A549 cells by MTT assay; summary of the method: as §1
[4] = read-out: ED50 (the source's name)

Question: With `CCCC(=O)O[C@@H]1/C(C)=C\[C@@H]2OC(=O)[C@@]3(C)O[C@]23[C@@H](OC(C)=O)[C@H]2[C@@H](C)[C@@H](OC(C)=O)C[C@H](OC(C)=O)[C@]2(C)[C@@H](OC(C)=O)[C@H]1O` as the compound, how does the Activity [1] read?
Answer: inactive

Question: What about the Activity [2] of the same compound?
Answer: inactive

Question: And the Activity [3]?
Answer: inactive

Question: With `CCCCCCCC(=O)O[C@H]1C[C@H](OC(C)=O)[C@@]2(C)[C@H]([C@H]1C)[C@H](OC(C)=O)[C@]13O[C@]1(C)C(=O)O[C@H]3/C=C(/C)C[C@H](OC(=O)CCC)[C@@H]2OC(C)=O` as the compound, how does the Activity [1] read?
Answer: inactive

Question: What about the Activity [2] of the same compound?
Answer: inactive

Question: What about the Activity [3] of the same compound?
Answer: inactive

Question: What does the source list for `CCCC(=O)O[C@@H]1/C(C)=C\[C@@H]2OC(=O)[C@@]3(C)O[C@]23[C@@H](OC(C)=O)[C@H]2[C@@H](C)[C@@H](O)C[C@H](OC(C)=O)[C@]2(C)[C@@H](OC(C)=O)[C@H]1O` [BRIAEXCAVATOLIDE P]?
Answer: EC50 [1, 4]: 0.9 µg/mL (≈ 1.47 µM); EC50 [2, 4]: 3.1 µg/mL (≈ 5.08 µM); EC50 [3, 4]: 4.8 µg/mL (≈ 7.86 µM)

Question: With `CCCC(=O)O[C@@H]1/C(C)=C\[C@@H]2OC(=O)[C@@]3(C)O[C@]23[C@@H](OC(C)=O)[C@H]2[C@@H](C)[C@@H](O)C[C@H](OC(C)=O)[C@]2(C)[C@@H](O)[C@H]1OC(C)=O` as the compound, how does the Activity [1] read?
Answer: inactive

Question: And the Activity [2]?
Answer: inactive

Question: What about the Activity [3] of the same compound?
Answer: inactive
